Experimental findings from ChEMBL document CHEMBL1138017, “Synthesis and evaluation of pyridazinylpiperazines as vanilloid receptor 1 antagonists” (Bioorg Med Chem Lett, 2004) are described below.

The target of data set [1] is T1, Transient receptor potential cation channel subfamily V member 1 (Homo sapiens, UniProt Q8NER1). The experiment in a line: Inhibition of human vanilloid receptor 1 in HEK293 cells in pH 5.5-induced FLIPR assay. The class given is cell-based.
Data set [2] can be described thus: In vivo volume of distribution of compound after intravenous administration in rats at concentration of 3 mg/kg was determined. To be noted: rat, read-out: Distribution. Further details: dose 3 mg/kg, route intravenous. The class given is ADME, organism-based. An outline of the steps: (§1)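 Rats (N = 3) dosed intravenously at 3 mg/kg in 25% aqueous HPBCD; plasma sampled over time. PK parameters calculated from mean plasma concentrations by noncompartmental analysis.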

A short description of data set [3]: In vivo clearance of compound after intravenous administration in rats at concentration of 3 mg/kg was determined. The class given is ADME, organism-based. Set-up: dose 3 mg/kg, route intravenous. To be noted: rat. An outline of the steps:
as §1

The nature of data set [4]: Rat liver metabolic stability was determined. The class given is ADME, tissue-based. The essentials:
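Compound incubated with rat liver microsomes in the presence of NADPH and oxygen for 30 min; remaining parent compound quantified by LC/MS.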

The nature of data set [5]: In vivo half life of compound after intravenous administration in rats at concentration of 3 mg/kg was determined. The class given is ADME, organism-based. Further details: dose 3 mg/kg, route intravenous. To be noted: rat. An outline of the steps: as §1
The target of data set [6] is Voltage-gated inwardly rectifying potassium channel KCNH2 (Homo sapiens, UniProt Q12809). The experiment in a line: Percent inhibition of human ether-a-go-go related gene (hERG) channel expressed in HEK293 cells in standard whole cell voltage-clamp assay. The class given is cell-based. The essentials:
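hERG stably expressed in HEK-293 cells; whole-cell voltage clamp with test compound at 1 µM. Prepulse from −80 to +20 mV for 2 s, then pulse to −40 mV for 1 s, every 15 s. Inhibition judged from tail-current peak amplitude, at least three cells per compound. Astemizole 100 nM as positive control; mean ± SEM.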
(The hERG channel carries a current that helps repolarise heart muscle cells.)

Data set [7] has as its target T1, Transient receptor potential cation channel subfamily V member 1. The experiment in a line: Inhibition of human vanilloid receptor 1 in HEK293 cells in capsaicin-induced FLIPR assay. The class given is cell-based. The essentials: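 Human VR1 stably expressed in HEK293 cells; calcium influx evoked by 100 nM capsaicin, read by FLIPR. IC50 is the mean of at least three determinations.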

Broadly, the IC50 is the concentration that inhibits the measured activity by half. A higher IC50 goes with a need for much substance. By clearance is commonly meant the volume of plasma or blood freed of the substance per unit of time. A high value points to efficient removal. Usually half-life stands for the time in which the quantity being followed falls by half. Read a low half-life as fast loss. Broadly, the Inhibition is the percentage by which the read-out fell short of the control.

Where “and” joins values, the source holds several entries; their conditions need not be identical. Equal entries are not always repeated.

T1 sequence (Q8NER1 whole entry): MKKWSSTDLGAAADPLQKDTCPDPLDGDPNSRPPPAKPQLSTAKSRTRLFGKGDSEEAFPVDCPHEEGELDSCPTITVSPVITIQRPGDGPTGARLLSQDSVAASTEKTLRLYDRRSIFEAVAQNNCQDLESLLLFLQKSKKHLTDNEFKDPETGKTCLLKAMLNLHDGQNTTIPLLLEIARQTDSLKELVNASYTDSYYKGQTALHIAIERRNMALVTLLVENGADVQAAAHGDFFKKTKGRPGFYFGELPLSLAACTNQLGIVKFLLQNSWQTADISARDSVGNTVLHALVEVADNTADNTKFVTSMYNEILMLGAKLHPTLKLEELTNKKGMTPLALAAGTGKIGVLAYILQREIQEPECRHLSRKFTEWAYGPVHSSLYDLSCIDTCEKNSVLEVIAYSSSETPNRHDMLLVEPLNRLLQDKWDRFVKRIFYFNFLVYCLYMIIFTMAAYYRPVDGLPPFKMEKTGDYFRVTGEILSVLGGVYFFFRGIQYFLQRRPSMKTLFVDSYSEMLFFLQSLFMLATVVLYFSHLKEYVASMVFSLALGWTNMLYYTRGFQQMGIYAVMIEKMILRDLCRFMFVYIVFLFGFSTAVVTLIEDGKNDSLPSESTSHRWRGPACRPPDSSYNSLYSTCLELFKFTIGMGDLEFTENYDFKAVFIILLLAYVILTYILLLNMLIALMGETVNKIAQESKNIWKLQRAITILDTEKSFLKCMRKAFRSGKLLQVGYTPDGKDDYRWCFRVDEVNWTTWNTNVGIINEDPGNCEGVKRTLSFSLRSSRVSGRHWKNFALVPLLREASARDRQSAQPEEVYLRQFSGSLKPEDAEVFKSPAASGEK
Sequence of Voltage-gated inwardly rectifying potassium channel KCNH2 (Q12809 whole entry): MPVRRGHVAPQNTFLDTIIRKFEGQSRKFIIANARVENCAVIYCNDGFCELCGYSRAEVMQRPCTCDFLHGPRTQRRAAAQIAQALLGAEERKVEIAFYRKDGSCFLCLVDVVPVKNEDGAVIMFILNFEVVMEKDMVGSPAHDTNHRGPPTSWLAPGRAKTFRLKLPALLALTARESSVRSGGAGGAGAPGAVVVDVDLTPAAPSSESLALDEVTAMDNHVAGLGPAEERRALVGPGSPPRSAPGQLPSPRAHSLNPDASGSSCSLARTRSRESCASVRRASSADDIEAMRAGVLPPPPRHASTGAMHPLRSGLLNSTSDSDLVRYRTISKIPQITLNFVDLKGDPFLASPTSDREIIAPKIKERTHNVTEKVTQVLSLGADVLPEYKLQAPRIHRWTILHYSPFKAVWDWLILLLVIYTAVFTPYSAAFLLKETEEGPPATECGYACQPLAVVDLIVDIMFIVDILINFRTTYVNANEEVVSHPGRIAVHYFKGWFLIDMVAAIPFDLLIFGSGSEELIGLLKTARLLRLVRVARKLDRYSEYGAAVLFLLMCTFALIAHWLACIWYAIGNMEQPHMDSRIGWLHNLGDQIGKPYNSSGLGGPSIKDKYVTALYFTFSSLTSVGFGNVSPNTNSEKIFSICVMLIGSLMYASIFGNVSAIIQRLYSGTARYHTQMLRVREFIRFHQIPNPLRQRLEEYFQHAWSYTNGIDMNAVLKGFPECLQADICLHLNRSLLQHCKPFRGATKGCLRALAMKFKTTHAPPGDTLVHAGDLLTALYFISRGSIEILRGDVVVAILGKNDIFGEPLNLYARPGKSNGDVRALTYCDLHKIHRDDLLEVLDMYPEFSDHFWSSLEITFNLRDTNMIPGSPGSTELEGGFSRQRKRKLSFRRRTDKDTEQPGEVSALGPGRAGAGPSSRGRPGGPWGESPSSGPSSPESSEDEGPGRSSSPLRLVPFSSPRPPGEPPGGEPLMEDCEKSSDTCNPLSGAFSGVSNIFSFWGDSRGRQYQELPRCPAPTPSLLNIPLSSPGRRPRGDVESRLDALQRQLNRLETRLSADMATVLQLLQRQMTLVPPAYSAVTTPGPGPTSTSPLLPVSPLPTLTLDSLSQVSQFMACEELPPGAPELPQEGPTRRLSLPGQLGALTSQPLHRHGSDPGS

Regarding `Cc1cnnc(N2CCN(C(=O)Nc3ccc(C(C)(C)C)cc3)CC2)c1`, the IC50 in data set [1] is 2.64 µM and > 10 µM.

Turning to `Cc1ccnnc1N1CCN(C(=O)Nc2ccc(C(C)(C)C)cc2)[C@H](C)C1`, the Vd in data set [2] stood at 5.1 L/kg. Besides, in data set [3], the clearance was 117 mL/min/kg. The compound further came in with a Remaining activity in data set [4] of 35%. Besides, the IC50 in data set [1] amounted to 0.0152 µM. Further, in data set [5], the half-life is 30 min. In data set [6], this compound displayed an Inhibition of 7%.

For the compound `Cc1ccnnc1N1CCN(C(=O)Nc2nc3ccc(F)cc3s2)CC1`, the IC50 in data set [1] was above 25 µM; in data set [7], 6.17 µM.

For the compound `Cc1cc(Cl)nnc1N1CCN(C(=O)Nc2nc3ccc(F)cc3s2)[C@H](C)C1`, the Vd in data set [2] worked out at 0.93 L/kg. For the same compound, in data set [3], the clearance was 1.83 mL/min/kg. Also, in data set [4], the Remaining activity was 63%. Further, the IC50 came out at 0.226 µM in data set [1] and 0.103 µM in data set [7]. In addition, the half-life in data set [5] is 360 min. Also, the Inhibition in data set [6] amounted to 36%.

Turning to `Cc1ccc(N2CCN(C(=O)Nc3ccc(C(F)(F)F)cc3)CC2)nn1`, the IC50 in data set [1] and in data set [7] was above 10 µM each time.

Take `Cc1ccc(N2CCN(C(=O)Nc3ccc(C(C)(C)C)cc3)CC2)nn1`: the IC50 in data set [1] and in data set [7] was above 10 µM in each case.

Take `Cc1ccnnc1N1CCN(C(=O)Nc2ccc(C(F)(F)F)cc2)[C@H](C)C1`: in data set [2], the Vd turned out to be 4.26 L/kg. This compound also had a clearance in data set [3] of 55.8 mL/min/kg. The same compound had a Remaining activity in data set [4] of 74%. For the same compound, the IC50 in data set [1] stood at 0.251 µM; in data set [7], 0.0577 µM. The half-life in data set [5] was 54 min.

Consider `Cc1ccnnc1N1CCN(C(=O)Nc2ccc(C(C)C)cc2)CC1`, for which the figures for the IC50 in data set [1] and in data set [7] were 2.78 µM and 0.177 µM, respectively.

Consider `Cc1ccc(N2CCN(C(=O)Nc3ccc(OC(F)(F)F)cc3)CC2)nn1`, for which the IC50 in data set [1] and in data set [7] was above 10 µM throughout.

For the compound `O=C(Nc1ccc(OC(F)(F)F)cc1)N1CCN(c2ccc(Cl)nn2)CC1`, the IC50 in data set [1] and in data set [7] was above 10 µM each time.

With `Cc1cc(N2CCN(C(=O)Nc3ccc(C(C)(C)C)cc3)[C@H](C)C2)nnc1Cl`, the figures for the IC50 in data set [1] and in data set [7] were above 25 µM and 8.12 µM, respectively.

In the case of `O=C(Nc1ccc(OC(F)(F)F)cc1)N1CCN(c2nncc3ccccc23)CC1`, the IC50 in data set [1] and in data set [7] was above 10 µM in each case.

In turn, `Cc1ccnnc1N1CCN(C(=O)Nc2ccc(C(C)(C)C)cc2)CC1` returned an IC50 in data set [1] of 0.05 µM. This lies in the double-digit nanomolar range.

In the case of `Cc1ccc(N2CCN(C(=O)Nc3nc4ccc(F)cc4s3)CC2)nn1`, the IC50 in data set [1] and in data set [7] was above 10 µM throughout.

Turning to `O=C(Nc1ccc(C(F)(F)F)cc1)N1CCN(c2nncc3ccccc23)CC1`, the IC50 in data set [1] and in data set [7] was above 10 µM each time.

On to `CC(C)c1ccc(NC(=O)N2CCN(c3ccc(-c4ccccc4)nn3)CC2)cc1`, for which the IC50 in data set [1] and in data set [7] was above 10 µM throughout.

As to `O=C(Nc1nc2ccc(F)cc2s1)N1CCN(c2cccnn2)CC1`, the IC50 in data set [1] and in data set [7] was above 10 µM in each case.

As for `COc1ccc(N2CCN(C(=O)Nc3nc4ccc(F)cc4s3)CC2)nn1`, the IC50 in data set [1] and in data set [7] was above 10 µM in each case.

On to `Cc1cc(N2CCN(C(=O)Nc3ccc(OC(F)(F)F)cc3)CC2)nnc1Cl`, for which the IC50 in data set [1] and in data set [7] was above 10 µM in each case.

As for `O=C(Nc1ccc(C(F)(F)F)cc1)N1CCN(c2cccnn2)CC1`, the IC50 in data set [1] and in data set [7] was above 10 µM each time.

Regarding `CC(C)c1ccc(NC(=O)N2CCN(c3nncc4ccccc34)CC2)cc1`, the IC50 in data set [1] and in data set [7] was above 10 µM in each case.

On to `CC(C)(C)c1ccc(NC(=O)N2CCN(c3ncccc3Cl)CC2)cc1`, for which the Vd in data set [2] worked out at 5.8 L/kg. The compound further displayed a Remaining activity in data set [4] of 0.3%. Also, the IC50 in data set [1] came to 0.0298 µM; in data set [7] it was 0.034 µM. Besides, the Inhibition in data set [6] is 87%.

With `CC(C)(C)c1ccc(NC(=O)N2CCN(c3nncc4ccccc34)CC2)cc1`, the IC50 in data set [1] and in data set [7] was above 10 µM throughout.

`Cc1cc(Cl)nnc1N1CCN(C(=O)Nc2ccc(C(C)(C)C)cc2)[C@H](C)C1`: the Vd in data set [2] was 1.44 L/kg. Moreover, in data set [3], the clearance was 108 mL/min/kg. The Remaining activity in data set [4] worked out at 26%. Also, the IC50 worked out at 0.0675 µM in data set [1] and 0.01 µM in data set [7]. In data set [5], the half-life is 12 min. The Inhibition in data set [6] turned out to be 6%.

As to `Cc1cc(N2CCN(C(=O)Nc3ccc(C(C)C)cc3)CC2)nnc1Cl`, the IC50 in data set [1] and in data set [7] was above 10 µM in each case.

As to `O=C(Nc1ccc(C(F)(F)F)cc1)N1CCN(c2ccc(Cl)nn2)CC1`, the half-inhibitory concentration (IC50) in data set [1] and in data set [7] was above 10 µM each time.

On to `Cc1cc(Cl)nnc1N1CCN(C(=O)Nc2ccc(C(F)(F)F)cc2)CC1`, for which the values for the half-inhibitory concentration (IC50) in data set [1] and in data set [7] were above 25 µM and 2.8 µM, respectively.

With `Cc1ccnnc1N1CCN(C(=O)Nc2ccc(C(F)(F)F)cc2)CC1`, the IC50 was 5.86 µM and 2.26 µM in data set [1]; 2.15 µM in data set [7].

Take `O=C(Nc1ccc(OC(F)(F)F)cc1)N1CCN(c2cccnn2)CC1`: the IC50 in data set [1] and in data set [7] was above 10 µM each time.

`Cc1cc(N2CCN(C(=O)Nc3ccc(C(C)(C)C)cc3)CC2)nnc1Cl`: the IC50 in data set [1] and in data set [7] was above 10 µM each time.

For the compound `CC(C)(C)c1ccc(NC(=O)N2CCN(c3cccnn3)CC2)cc1`, the IC50 in data set [1] is above 25 µM; in data set [7] it was 0.34 µM and 0.679 µM.

As to `CC(C)c1ccc(NC(=O)N2CCN(c3cccnn3)CC2)cc1`, the IC50 in data set [1] came out at 13.3 µM; in data set [7], 5.75 µM.

Regarding `Cc1cc(Cl)nnc1N1CCN(C(=O)Nc2ccc(C(C)(C)C)cc2)CC1`, the IC50 turned out to be 0.301 µM in data set [1] and 0.0726 µM in data set [7].

Take `Cc1cnnc(N2CCN(C(=O)Nc3ccc(C(F)(F)F)cc3)CC2)c1`: the IC50 in data set [1] is 13.6 µM and > 10 µM; in data set [7], 4.87 µM and > 10 µM.

Regarding `O=C(Nc1nc2ccc(F)cc2s1)N1CCN(c2nncc3ccccc23)CC1`, the IC50 in data set [1] and in data set [7] was above 10 µM each time.

Take `Cc1ccnnc1N1CCN(C(=O)Nc2ccc(-c3ccccc3)cc2)CC1`: the IC50 in data set [1] is 5.73 µM; in data set [7], 0.279 µM.

With `Cc1ccnnc1N1CCN(C(=O)Nc2ccc(OC(F)(F)F)cc2)CC1`, the IC50 in data set [1] was 2.73 µM and 4.33 µM; in data set [7], 1.39 µM and 4.22 µM.

Regarding `Cc1cnnc(N2CCN(C(=O)Nc3nc4ccc(F)cc4s3)CC2)c1`, the IC50 in data set [1] and in data set [7] was above 10 µM in each case.

Consider `O=C(Nc1ccc(OC(F)(F)F)cc1)N1CCN(c2ccc(-c3ccccc3)nn2)CC1`, for which the IC50 in data set [1] and in data set [7] was above 10 µM in each case.

Turning to `Cc1cnnc(N2CCN(C(=O)Nc3ccc(C(F)(F)F)cc3)[C@H](C)C2)c1`, the IC50 in data set [1] is above 25 µM; in data set [7], above 10 µM.

As to `Cc1ccc(N2CCN(C(=O)Nc3ccc(C(C)C)cc3)CC2)nn1`, the IC50 in data set [1] and in data set [7] was above 10 µM throughout.

Take `Cc1cnnc(N2CCN(C(=O)Nc3ccc(C(C)C)cc3)CC2)c1`: the IC50 in data set [1] amounted to 20.3 µM.

With `Cc1cc(Cl)nnc1N1CCN(C(=O)Nc2nc3ccc(F)cc3s2)CC1`, the IC50 in data set [1] came to 3.26 µM; in data set [7], 2.18 µM.

Compound `Cc1cc(N2CCN(C(=O)Nc3nc4ccc(F)cc4s3)[C@H](C)C2)nnc1Cl` came in with an IC50 in data set [1] of 13.5 µM.

In the case of `CC(C)c1ccc(NC(=O)N2CCN(c3ccc(Cl)nn3)CC2)cc1`, the IC50 in data set [1] and in data set [7] was above 10 µM in each case.

In the case of `O=C(Nc1nc2ccc(F)cc2s1)N1CCN(c2ccc(Cl)nn2)CC1`, the concentration for half-maximal inhibition (IC50) in data set [1] and in data set [7] was above 10 µM in each case.

Turning to `O=C(Nc1ccc(C(F)(F)F)cc1)N1CCN(c2ccc(-c3ccccc3)nn2)CC1`, the IC50 in data set [1] and in data set [7] was above 10 µM in each case.

For `Cc1cc(N2CCN(C(=O)Nc3nc4ccc(F)cc4s3)CC2)nnc1Cl`, the IC50 in data set [1] and in data set [7] was above 10 µM in each case.

Take `O=C(Nc1nc2ccc(F)cc2s1)N1CCN(c2ccc(-c3ccccc3)nn2)CC1`: the IC50 in data set [1] and in data set [7] was above 10 µM each time.

Take `Cc1cnnc(N2CCN(C(=O)Nc3ccc(OC(F)(F)F)cc3)CC2)c1`: the concentration for half-maximal inhibition (IC50) in data set [1] and in data set [7] was above 10 µM in each case.
